Measured values from publication PMC12714840 (Nature Communications, 2025).

Tests used:
[1] = target: GPR99/OXGR1 K32A (Homo sapiens, UniProt Q96P68, K32A); experiment: IP-one accumulation assay, K32A mutant; format: cell-based; conditions: K32A vs WT; oxoglutarate stimulation
[2] = target: GPR99/OXGR1 C141A (Homo sapiens, UniProt Q96P68, C141A); experiment: IP-one accumulation assay, C141A mutant; format: cell-based; conditions: C141A vs WT
[3] = target: GPR99 (Homo sapiens, UniProt Q96P68); conditions: GPR99 recognition of oxoglutarate; cited from earlier work
[4] = target: GPR99/OXGR1 (Homo sapiens, UniProt Q96P68); conditions: oxoglutarate for GPR99/OXGR1; no reference given; cited from earlier work
[5] = target: Human GPR99 (wild-type) (Homo sapiens, UniProt Q96P68); experiment: IP-one accumulation assay, wild-type receptor; format: cell-based; conditions: WT
[6] = target: GPR99/OXGR1 R148A (Homo sapiens, UniProt Q96P68, R148A); experiment: IP-one accumulation assay, R148A mutant; format: cell-based; conditions: R148A vs WT
[7] = target: GPR99/OXGR1 Y92A (Homo sapiens, UniProt Q96P68, Y92A); experiment: IP-one accumulation assay, Y92A mutant; format: cell-based; conditions: Y92A vs WT; oxoglutarate stimulation
[8] = target: Human GPR99 (WT) (Homo sapiens, UniProt Q96P68); experiment: cAMP inhibition assay; format: cell-based
In short: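 HeLa cells transiently expressing human GPR99 for 24 h, pretreated 12 h at 37 °C with 250 ng/mL PTX or vehicle. Cells harvested in HBSS with 5 mM HEPES, 0.1% BSA and 0.5 mM IBMX, then stimulated 30 min with varying ligand concentrations plus 2.5 μM forskolin. cAMP read by LANCE Ultra kit. Data are % of maximal response, mean ± SEM, ≥3 independent experiments; EC50 from three-parameter curve fit.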

[9] = 250 ng/mL PTX pretreatment 12 h

Molecule	increase in EC50 (IP1 accumulation) [1]	maximum response (Emax), IP1 accumulation [1]	effect of alanine substitution on oxoglutarate-induced receptor activation (IP1) [2]	EC50 [3] [µM]	affinity (Kd) [4]	IP1 accumulation (PLC pathway downstream of Gq) ([5]; HeLa)	effect of alanine substitution on oxoglutarate-induced receptor activation (IP1) [6]	increase in EC50 (IP1 accumulation) [7]	maximum response (Emax), IP1 accumulation [7]	cAMP reduction downstream of Gi coupling ([8]; HeLa, 2.5 μM forskolin)	effect on LTE4-induced IP1 accumulation [5, 9]	effect on cAMP response elicited by LTE4 [8, 9]
O=C(O)CCC(=O)C(=O)O [oxoglutarate, 2-oxoglutarate]	more than 100 fold	remained unchanged	little effect	~200	hundreds of micromolar	increased IP1 accumulation	little effect	more than 100 fold	remained unchanged	failed to stimulate cAMP reduction		
pertussis toxin [PTX]											without affecting IP1 accumulation	abrogated
